# From ChEMBL document CHEMBL1629494, “New amino acid esters of salicylanilides active against MDR-TB and other microbes” (Eur J Med Chem, 2010)
# Assays:
# [1] = test system: Staphylococcus aureus; assay: Antibacterial activity against methicillin-resistant Staphylococcus aureus H5996/08 after 48 hrs by broth microdilution method; type: functional; settings: H5996/08, 48 h
# How it was run: (§1)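 Broth microdilution following […], with twofold compound dilutions in Mueller-Hinton bouillon. Incubated 24 and 48 h at 35 °C in the dark in a humid atmosphere. MIC (IC80) was taken as ≥80% growth reduction versus control, read visually and photometrically.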
# [2] = test system: Mycobacterium kansasii; assay: Antimycobacterial activity against Mycobacterium kansasii 6509/96 after 21 days by micromethod; type: functional; settings: 6509/96, 504 h
# How it was run: (§2)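 Micromethod in Sula semisynthetic medium, with compounds added as DMSO solutions at 1000, 500, 250, 125, 62, 32, 16, 8, 4, 2, 1, 0.5, 0.25. Inoculum dilutions: H37Rv 10^-3; M. avium 330/88 10^-5; M. kansasii 235/80 10^-4; M. kansasii 6509/96 10^-5. Incubated at 37 °C, read at 14 and 21 days, and at 7 days for M. kansasii. MIC was the lowest concentration inhibiting growth.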
# [3] = test system: Aspergillus fumigatus; assay: Antifungal activity against Aspergillus fumigatus 231 after 48 hrs by broth microdilution method; type: functional; settings: Aspergillus fumigatus, 231, 48 h
# [4] = test system: Nakaseomyces glabratus; assay: Antifungal activity against Candida glabrata 20/I after 48 hrs by broth microdilution method; type: functional
# [5] = test system: PBMC; assay: Cytotoxicity against human PBMC after 24 hrs by MTT assay; type: cell-based
# How it was run: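 Human peripheral blood mononuclear cells in RPMI-1640 with 10% fetal calf serum, 2 mM L-glutamine and gentamicin, 37 °C, 5% CO2. Seeded at 1.5–2.0 × 10⁵ cells/well. After 24 h, treated overnight in serum-free medium. Viability by MTT (2 mg/mL, 4 h); formazan dissolved in DMSO; OD540 minus OD620. Cytotoxicity % = [1 − OD treated/OD control] × 100; IC50 from dose-response curves. Four parallels, two independent experiments.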
# [6] = test system: Enterococcus sp.; assay: Antibacterial activity against Enterococcus sp. J14365/08 after 48 hrs by broth microdilution method; type: functional; settings: J14365/08, 48 h; how it was run: as §1
# [7] = test system: Pichia kudriavzevii; assay: Antifungal activity against Candida krusei E28 after 48 hrs by broth microdilution method; type: functional; settings: E28, 48 h
# [8] = test system: Mycobacterium avium; assay: Antimycobacterial activity against multidrug-resistant Mycobacterium avium 330/88 after 14 days by micromethod; type: functional; settings: 330/88, 336 h; how it was run: as §2
# [9] = test system: Nakaseomyces glabratus; assay: Antifungal activity against Candida glabrata 20/I after 24 hrs by broth microdilution method; type: functional
# [10] = test system: Mycobacterium kansasii; assay: Antimycobacterial activity against Mycobacterium kansasii 235/80 after 21 days by micromethod; type: functional; settings: 235/80, 504 h; how it was run: as §2
# [11] = test system: Klebsiella pneumoniae; assay: Antibacterial activity against Klebsiella pneumoniae D11750/08 after 24 hrs by broth microdilution method; type: functional; settings: D11750/08, 24 h; how it was run: as §1
# [12] = test system: Lichtheimia corymbifera; assay: Antifungal activity against Absidia corymbifera 272 after 24 hrs by broth microdilution method; type: functional; settings: Lichtheimia corymbifera, 272, 24 h
# [13] = test system: Trichosporon beigelii; assay: Antifungal activity against Trichosporon beigelii 1188 after 24 hrs by broth microdilution method; type: functional; settings: Trichosporon beigelii, 1188, 24 h
# [14] = test system: Mycobacterium tuberculosis; assay: Antimycobacterial activity against Mycobacterium tuberculosis H37Rv 331/88 after 21 days by micromethod; type: functional; settings: H37Rv 331/88, 504 h; how it was run: as §2
# [15] = test system: Mycobacterium tuberculosis; assay: Antimycobacterial activity against Mycobacterium tuberculosis H37Rv 331/88 after 14 days by micromethod; type: functional; settings: H37Rv 331/88, 336 h; how it was run: as §2
# [16] = test system: Trichosporon beigelii; assay: Antifungal activity against Trichosporon beigelii 1188 after 48 hrs by broth microdilution method; type: functional; settings: Trichosporon beigelii, 1188, 48 h
# [17] = test system: Candida albicans; assay: Antifungal activity against Candida albicans ATCC 44859 after 48 hrs by broth microdilution method; type: functional; settings: ATCC 44859, 48 h
# [18] = test system: Mycobacterium avium; assay: Antimycobacterial activity against multidrug-resistant Mycobacterium avium 330/88 after 21 days by micromethod; type: functional; settings: 330/88, 504 h; how it was run: as §2
# [19] = Lipophilicity, log P of the compound; type: physicochemical; settings: octanol/water
# [20] = test system: Candida tropicalis; assay: Antifungal activity against Candida tropicalis 156 after 48 hrs by broth microdilution method; type: functional; settings: Candida tropicalis, 156, 48 h
# [21] = test system: Candida albicans; assay: Antifungal activity against Candida albicans ATCC 44859 after 24 hrs by broth microdilution method; type: functional; settings: ATCC 44859, 24 h
# [22] = test system: Pichia kudriavzevii; assay: Antifungal activity against Candida krusei E28 after 24 hrs by broth microdilution method; type: functional; settings: E28, 24 h
# [23] = test system: Aspergillus fumigatus; assay: Antifungal activity against Aspergillus fumigatus 231 after 24 hrs by broth microdilution method; type: functional; settings: Aspergillus fumigatus, 231, 24 h
# [24] = test system: Klebsiella pneumoniae; assay: Antibacterial activity against Klebsiella pneumoniae D11750/08 after 48 hrs by broth microdilution method; type: functional; settings: D11750/08, 48 h; how it was run: as §1
# [25] = test system: Staphylococcus aureus; assay: Antibacterial activity against Staphylococcus aureus CCM 4516/08 after 24 hrs by broth microdilution method; type: functional; settings: CCM 4516/08, 24 h; how it was run: as §1
# [26] = test system: Mycobacterium avium; assay: Antimycobacterial activity against Mycobacterium avium; type: functional
# [27] = test system: Enterococcus sp.; assay: Antibacterial activity against Enterococcus sp. J14365/08 after 24 hrs by broth microdilution method; type: functional; settings: J14365/08, 24 h; how it was run: as §1
# [28] = test system: Trichophyton mentagrophytes; assay: Antifungal activity against Trichophyton mentagrophytes after 24 hrs by broth microdilution method; type: functional
# [29] = test system: Lichtheimia corymbifera; assay: Antifungal activity against Absidia corymbifera 272 after 48 hrs by broth microdilution method; type: functional; settings: Lichtheimia corymbifera, 272, 48 h
# [30] = test system: Mycobacterium kansasii; assay: Antimycobacterial activity against Mycobacterium kansasii 235/80 after 7 days by micromethod; type: functional; settings: 235/80, 168 h; how it was run: as §2
# [31] = test system: Mycobacterium kansasii; assay: Antimycobacterial activity against Mycobacterium kansasii 6509/96 after 14 days by micromethod; type: functional; settings: 6509/96, 336 h; how it was run: as §2
# [32] = test system: Escherichia coli; assay: Antibacterial activity against Escherichia coli CCM 4517 after 48 hrs by broth microdilution method; type: functional; settings: CCM 4517, 48 h; how it was run: as §1
# [33] = test system: Staphylococcus epidermidis; assay: Antibacterial activity against Staphylococcus epidermidis H6966/08 after 24 hrs by broth microdilution method; type: functional; settings: H6966/08, 24 h; how it was run: as §1
# [34] = test system: Escherichia coli; assay: Antibacterial activity against Escherichia coli CCM 4517 after 24 hrs by broth microdilution method; type: functional; settings: CCM 4517, 24 h; how it was run: as §1
# [35] = test system: Staphylococcus aureus; assay: Antibacterial activity against Staphylococcus aureus CCM 4516/08 after 48 hrs by broth microdilution method; type: functional; settings: CCM 4516/08, 48 h; how it was run: as §1
# [36] = test system: Trichophyton mentagrophytes; assay: Antifungal activity against Trichophyton mentagrophytes after 48 hrs by broth microdilution method; type: functional
# [37] = test system: Mycobacterium kansasii; assay: Antimycobacterial activity against Mycobacterium kansasii 6509/96 after 7 days by micromethod; type: functional; settings: 6509/96, 168 h; how it was run: as §2
# [38] = test system: Candida tropicalis; assay: Antifungal activity against Candida tropicalis 156 after 24 hrs by broth microdilution method; type: functional; settings: Candida tropicalis, 156, 24 h
# [39] = test system: Mycobacterium kansasii; assay: Antimycobacterial activity against Mycobacterium kansasii 235/80 after 14 days by micromethod; type: functional; settings: 235/80, 336 h; how it was run: as §2
# [40] = test system: Mycobacterium tuberculosis; assay: Antimycobacterial activity against drug-sensitive Mycobacterium tuberculosis; type: functional
# [41] = test system: Mycobacterium kansasii; assay: Antimycobacterial activity against Mycobacterium kansasii; type: functional
# [42] = Selectivity index, ratio of IC50 for human PBMC to MIC for Mycobacterium tuberculosis H37Rv 331/88 after 14 days; type: functional
# How it was run: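 SI = PBMC IC50 (MTT cytotoxicity) divided by the MIC against the named M. tuberculosis strain. MIC taken after 14 days of incubation at 37 °C by the micromethod.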
# [43] = test system: Staphylococcus aureus; assay: Antibacterial activity against methicillin-resistant Staphylococcus aureus H5996/08 after 24 hrs by broth microdilution method; type: functional; settings: H5996/08, 24 h; how it was run: as §1
# [44] = test system: Staphylococcus epidermidis; assay: Antibacterial activity against Staphylococcus epidermidis H6966/08 after 48 hrs by broth microdilution method; type: functional; settings: H6966/08, 48 h; how it was run: as §1
smiles,measurement,setting,value
CC(=O)N[C@@H](Cc1ccccc1)C(=O)Oc1ccc(Br)cc1C(=O)Nc1ccc(C(F)(F)F)cc1,MIC,[1],125 µM
same,MIC,[2],2 µM
same,MIC,[3],31.2 µM
same,MIC,[4],500 µM
same,IC50,[5],48.7 µM
same,MIC,[6],125 µM
same,MIC,[7],125 µM
same,MIC,[8],4 µM
same,MIC,[9],125 µM
same,MIC,[10],2 µM
same,MIC,[11],> 500 µM
same,MIC,[12],7.81 µM
same,MIC,[13],15.6 µM
same,MIC,[14],0.5 µM
same,MIC,[15],0.25 µM
same,MIC,[16],31.2 µM
same,MIC,[17],500 µM
same,MIC,[18],4 µM
same,logP,[19],5.19
same,MIC,[20],250 µM
same,MIC,[21],31.2 µM
same,MIC,[22],15.6 µM
same,MIC,[23],15.6 µM
same,MIC,[24],> 500 µM
same,MIC,[25],3.9 µM
same,MIC,[26],1 µM
same,MIC,[27],15.6 µM
same,MIC,[28],3.9 µM
same,MIC,[29],15.6 µM
same,MIC,[30],0.5 µM
same,MIC,[31],2 µM
same,MIC,[32],500 µM
same,MIC,[33],15.6 µM
same,MIC,[34],250 µM
same,MIC,[35],31.2 µM
same,MIC,[36],7.81 µM
same,MIC,[37],1 µM
same,MIC,[38],125 µM
same,MIC,[39],2 µM
same,MIC,[40],1 µM
same,MIC,[41],1 µM
same,Selectivity Index,[42],194.8
same,MIC,[43],7.81 µM
same,MIC,[44],62.5 µM
CC(=O)N[C@@H](Cc1ccccc1)C(=O)Oc1ccc(Cl)cc1C(=O)Nc1ccc(C(F)(F)F)cc1,MIC,[1],7.81 µM
same,MIC,[2],2 µM
same,MIC,[3],> 125 µM
same,MIC,[4],> 125 µM
same,IC50,[5],12.2 µM
same,MIC,[6],> 125 µM
same,MIC,[7],> 125 µM
same,MIC,[8],4 µM
same,MIC,[9],> 125 µM
same,MIC,[10],2 µM
same,MIC,[11],> 125 µM
same,MIC,[12],> 125 µM
same,MIC,[13],125 µM
same,MIC,[14],0.5 µM
same,MIC,[15],0.25 µM
same,MIC,[16],> 125 µM
same,MIC,[17],> 125 µM
same,MIC,[18],4 µM
same,logP,[19],4.92
same,MIC,[20],> 125 µM
same,MIC,[21],> 125 µM
same,MIC,[22],125 µM
same,MIC,[23],125 µM
same,MIC,[24],> 125 µM
same,MIC,[25],0.98 µM
same,MIC,[26],1 µM
same,MIC,[27],31.2 µM
same,MIC,[28],62.5 µM
same,MIC,[29],> 125 µM
same,MIC,[30],0.5 µM
same,MIC,[31],2 µM
same,MIC,[32],> 125 µM
same,MIC,[33],0.98 µM
same,MIC,[34],> 125 µM
same,MIC,[35],1.95 µM
same,MIC,[36],> 125 µM
same,MIC,[37],1 µM
same,MIC,[38],> 125 µM
same,MIC,[39],1 µM
same,MIC,[40],1 µM
same,MIC,[41],1 µM
same,Selectivity Index,[42],48.8
same,MIC,[43],0.98 µM
same,MIC,[44],3.9 µM
CC(=O)N[C@@H](Cc1ccccc1)C(=O)Oc1cc(Cl)ccc1C(=O)Nc1cccc(Cl)c1,MIC,[1],125 µM
same,MIC,[2],8 µM
same,MIC,[3],> 125 µM
same,MIC,[4],> 125 µM
same,MIC,[6],> 125 µM
same,MIC,[7],> 125 µM
same,MIC,[8],4 µM
same,MIC,[9],> 125 µM
same,MIC,[10],8 µM
same,MIC,[11],> 125 µM
same,MIC,[12],62.5 µM
same,MIC,[13],125 µM
same,MIC,[14],4 µM
same,MIC,[15],2 µM
same,MIC,[16],> 125 µM
same,MIC,[17],> 125 µM
same,MIC,[18],8 µM
same,MIC,[20],> 125 µM
same,MIC,[21],> 125 µM
same,MIC,[22],> 125 µM
same,MIC,[23],> 125 µM
same,MIC,[24],> 125 µM
same,MIC,[25],31.2 µM
same,MIC,[26],1 µM
same,MIC,[27],125 µM
same,MIC,[28],62.5 µM
same,MIC,[29],> 125 µM
same,MIC,[30],4 µM
same,MIC,[31],4 µM
same,MIC,[32],> 125 µM
same,MIC,[33],62.5 µM
same,MIC,[34],> 125 µM
same,MIC,[35],125 µM
same,MIC,[36],> 125 µM
same,MIC,[37],2 µM
same,MIC,[38],> 125 µM
same,MIC,[39],4 µM
same,MIC,[40],1 µM
same,MIC,[41],1 µM
same,MIC,[43],125 µM
same,MIC,[44],125 µM
